These results are taken from ChEMBL document CHEMBL2074271 (J Pharmacol Exp Ther, 2002).

Each structure is given as a SMILES string. Where “and” joins values, the source holds several entries; their conditions need not be identical. Identical values can stand only once.

Holding throughout (format): functional, cell-based
Assay [1] deals with T1, Solute carrier family 22 member 2 (Rattus norvegicus, UniProt Q9R0W2).
T1 sequence (Q9R0W2 whole entry): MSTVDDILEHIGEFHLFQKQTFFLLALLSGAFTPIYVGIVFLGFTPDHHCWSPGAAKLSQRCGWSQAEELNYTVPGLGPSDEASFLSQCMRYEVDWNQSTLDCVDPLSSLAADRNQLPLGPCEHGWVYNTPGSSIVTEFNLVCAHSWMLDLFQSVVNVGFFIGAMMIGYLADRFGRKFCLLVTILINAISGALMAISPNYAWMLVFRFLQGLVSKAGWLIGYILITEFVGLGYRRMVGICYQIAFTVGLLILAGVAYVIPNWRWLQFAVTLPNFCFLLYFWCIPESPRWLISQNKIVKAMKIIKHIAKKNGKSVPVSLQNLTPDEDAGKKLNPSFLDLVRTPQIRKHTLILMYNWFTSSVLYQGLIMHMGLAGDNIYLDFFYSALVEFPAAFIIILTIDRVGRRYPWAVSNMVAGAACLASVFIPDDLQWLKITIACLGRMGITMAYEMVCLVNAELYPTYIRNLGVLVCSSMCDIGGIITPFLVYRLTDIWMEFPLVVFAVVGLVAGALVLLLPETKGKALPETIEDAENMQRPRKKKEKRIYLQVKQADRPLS
Put plainly: TP_TRANSPORTER: inhibition of TEA uptake (in the presence of bicarbonate) (TEA: 20 uM) in OCT2-expressing HEK293 cells. In a few lines:
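Stably rOCT1- or rOCT2-transfected HEK 293 cells suspended in bicarbonate (25 mM) Krebs-Henseleit buffer, pH 7.4 set by 95% O2/5% CO2 bubbling, 25°C. […] Percent of uninhibited control; IC50 mean ± S.E.M. of 3–6 experiments.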

The target in assay [2] is T2, Solute carrier family 22 member 1 (Rattus norvegicus, UniProt Q63089).
T2 sequence (Q63089 whole entry): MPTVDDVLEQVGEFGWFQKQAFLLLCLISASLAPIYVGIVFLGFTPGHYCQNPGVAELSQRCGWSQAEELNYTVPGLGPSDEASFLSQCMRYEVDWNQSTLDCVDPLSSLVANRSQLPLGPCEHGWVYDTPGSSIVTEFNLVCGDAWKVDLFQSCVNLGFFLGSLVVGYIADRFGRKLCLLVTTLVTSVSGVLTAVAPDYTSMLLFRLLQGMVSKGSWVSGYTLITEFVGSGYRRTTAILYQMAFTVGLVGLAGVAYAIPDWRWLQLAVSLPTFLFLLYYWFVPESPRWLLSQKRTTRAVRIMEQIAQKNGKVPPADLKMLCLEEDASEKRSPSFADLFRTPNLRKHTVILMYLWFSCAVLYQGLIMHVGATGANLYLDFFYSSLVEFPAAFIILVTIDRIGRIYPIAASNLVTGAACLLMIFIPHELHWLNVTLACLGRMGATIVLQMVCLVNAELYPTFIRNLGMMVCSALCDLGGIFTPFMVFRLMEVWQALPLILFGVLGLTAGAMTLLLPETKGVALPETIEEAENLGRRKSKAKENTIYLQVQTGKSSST
Description: TP_TRANSPORTER: inhibition of TEA uptake (in the presence of bicarbonate) (TEA: 20 uM) in OCT1-expressing HEK293 cells. In a few lines:
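Stably rOCT1- or rOCT2-transfected HEK 293 cells suspended in bicarbonate (25 mM) Krebs-Henseleit buffer, pH 7.4 set by 95% O2/5% CO2 bubbling, 25°C.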

Assay [3] concerns the target T2, Solute carrier family 22 member 1. Put plainly: TP_TRANSPORTER: inhibition of TEA uptake (in the absence of bicarbonate) (TEA: 20 uM) in OCT1-expressing HEK293 cells. Summed up: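 Uptake in rOCT1- or rOCT2-expressing stably transfected HEK 293 cells, run in bicarbonate-free Cross-Taggart phosphate buffer, pH 7.4, 25°C. 20 μM [14C]TEA final, 3 s incubation across inhibitor concentrations; ice-cold stopping buffer, centrifugation, washes, scintillation counting.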

Assay [4] addresses T1, Solute carrier family 22 member 2. Put plainly: TP_TRANSPORTER: inhibition of TEA uptake (in the absence of bicarbonate) (TEA: 20 uM) in OCT2-expressing HEK293 cells. Summed up: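 Uptake in rOCT1- or rOCT2-expressing stably transfected HEK 293 cells, run in bicarbonate-free Cross-Taggart phosphate buffer, pH 7.4, 25°C. 20 μM [14C]TEA final, 3 s incubation across inhibitor concentrations; ice-cold stopping buffer, centrifugation, washes, scintillation counting. Expressed relative to control uptake without inhibitor; IC50 mean ± S.E.M. of 3–6 experiments.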

The target of assay [5] is T2, Solute carrier family 22 member 1. Put plainly: TP_TRANSPORTER: inhibition of Amantadine uptake (in the presence of bicarbonate) (Amantadine: 10 uM) in OCT1-expressing HEK293 cells. Summed up:
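Rat OCT1 or OCT2 stably transfected HEK 293 cells, grown to 80% confluence, detached and resuspended in KHS (25 mM bicarbonate, pH 7.4, gassed O2/CO2 95%/5%), protein 5–6 mg/ml. […] Highest cyanine863 tested 200 μM. IC50 from 3–6 experiments.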

In general, IC50 refers to the point on the concentration scale where inhibition reaches its midpoint.

On to `NC12CC3CC(CC(C3)C1)C2` [AMANTADINE], for which the IC50 in assay [1] was determined as 210 µM; in assay [2] it was 500 µM; in assay [3] it was 280 µM; in assay [4], 290 µM.

Regarding `CC[n+]1c(CC2C=C(C)N=C(c3ccccc3)N2C)ccc2ccccc21` (stereo not drawn) [Cyanine-863], the IC50 in assay [1] was 1 µM; in assay [2], 0.4 µM; in assay [3], 0.45 µM; in assay [4], 1.2 µM; in assay [5], 89 µM and > 200 µM.

For `CCN(CC)CCNC(=O)c1ccc(N)cc1` [PROCAINAMIDE], the results for the IC50 in assay [1] and in assay [4] were 90 µM and 215 µM, respectively.

With `C=C[C@H]1C[N@@]2CC[C@H]1C[C@H]2[C@H](O)c1ccnc2ccc(OC)cc12` [QUININE], the IC50 in assay [1] came out at 13 µM; in assay [4], 38 µM.
